From ChEMBL document CHEMBL3407460, “Synthesis of novel thiazole-based 8,9-dihydro-7H-pyrimido[4,5-b][1,4]diazepines as potential antitumor and antifungal agents” (2015)

Columns and labels:
Assay type in all cases: functional
[1] = tested on: SK-MEL-5; assay: Antitumor activity against human SK-MEL-5 cells after 48 hrs by Sulforhodamine B assay; details: SK-MEL-5, 48 h
In short: (§1)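 NCI 60-cell-line screen. Secondary five-dose test at 100, 10, 1.0, 0.1 and 0.01 µM with continuous drug exposure for 48 h. Cell growth was estimated by sulforhodamine B protein staining. […] LC50 was also reported.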

[2] = Antitumor activity against human SF539 cells after 48 hrs by Sulforhodamine B assay; details: SF-539, 48 h; in short: as §1
[3] = tested on: A549; assay: Antitumor activity against human A549 cells after 48 hrs by Sulforhodamine B assay; details: A549, 48 h; in short: as §1
[4] = Antitumor activity against human RPMI8226 cells after 48 hrs by Sulforhodamine B assay; details: RPMI-8226, 48 h; in short: as §1
[5] = tested on: CCRF-CEM; assay: Antitumor activity against human CCRF-CEM cells after 48 hrs by Sulforhodamine B assay; in short: as §1
[6] = tested on: HOP-62; assay: Antitumor activity against human HOP62 cells after 48 hrs by Sulforhodamine B assay; details: HOP-62, 48 h; in short: as §1
[7] = Antitumor activity against human HCT15 cells after 48 hrs by Sulforhodamine B assay; details: HCT-15, 48 h; in short: as §1
[8] = Antitumor activity against human SKOV3 cells after 48 hrs by Sulforhodamine B assay; details: SK-OV-3, 48 h; in short: as §1
[9] = Antitumor activity against human PC3 cells after 48 hrs by Sulforhodamine B assay; details: PC-3, 48 h; in short: as §1
[10] = Antitumor activity against human MOLT4 cells after 48 hrs by Sulforhodamine B assay; details: MOLT-4, 48 h; in short: as §1
[11] = tested on: T47D; assay: Antitumor activity against human T47D cells after 48 hrs by Sulforhodamine B assay; in short: as §1
[12] = Antitumor activity against human Hs 578T cells after 48 hrs by Sulforhodamine B assay; in short: as §1
[13] = tested on: SNB-19; assay: Antitumor activity against human SNB19 cells after 48 hrs by Sulforhodamine B assay; details: SNB-19, 48 h; in short: as §1
[14] = Antitumor activity against human COLO205 cells after 48 hrs by Sulforhodamine B assay; details: COLO 205, 48 h; in short: as §1
[15] = tested on: KM12; assay: Antitumor activity against human KM12 cells after 48 hrs by Sulforhodamine B assay; details: KM12, 48 h; in short: as §1
[16] = Antitumor activity against human BT549 cells after 48 hrs by Sulforhodamine B assay; details: BT-549, 48 h; in short: as §1
[17] = tested on: M14; assay: Antitumor activity against human M14 cells after 48 hrs by Sulforhodamine B assay; details: M14, 48 h; in short: as §1
[18] = Antitumor activity against human UACC62 cells after 48 hrs by Sulforhodamine B assay; details: UACC-62, 48 h; in short: as §1
[19] = tested on: SNB-75; assay: Antitumor activity against human SNB75 cells after 48 hrs by Sulforhodamine B assay; details: SNB-75, 48 h; in short: as §1
[20] = Antitumor activity against human HOP92 cells after 48 hrs by Sulforhodamine B assay; details: HOP-92, 48 h; in short: as §1
[21] = tested on: NCI-H522; assay: Antitumor activity against human NCI-H522 cells after 48 hrs by Sulforhodamine B assay; details: NCI-H522, 48 h; in short: as §1
[22] = tested on: DU-145; assay: Antitumor activity against human DU145 cells after 48 hrs by Sulforhodamine B assay; details: DU-145, 48 h; in short: as §1
[23] = tested on: SF-268; assay: Antitumor activity against human SF268 cells after 48 hrs by Sulforhodamine B assay; details: SF-268, 48 h; in short: as §1
[24] = tested on: MCF7; assay: Antitumor activity against human MCF7 cells after 48 hrs by Sulforhodamine B assay; details: MCF7, 48 h; in short: as §1
[25] = tested on: NCI-H460; assay: Antitumor activity against human NCI-H460 cells after 48 hrs by Sulforhodamine B assay; details: NCI-H460, 48 h; in short: as §1
[26] = Antitumor activity against human HCT116 cells after 48 hrs by Sulforhodamine B assay; details: HCT-116, 48 h; in short: as §1
[27] = tested on: SW-620; assay: Antitumor activity against human SW620 cells after 48 hrs by Sulforhodamine B assay; details: SW-620, 48 h; in short: as §1
[28] = Antitumor activity against human HCC2998 cells after 48 hrs by Sulforhodamine B assay; details: HCC 2998, 48 h; in short: as §1
[29] = tested on: MDA-MB-468; assay: Antitumor activity against human MDA-MB-468 cells after 48 hrs by Sulforhodamine B assay; details: MDA-MB-468, 48 h; in short: as §1
[30] = Antitumor activity against human LOXIMVI cells after 48 hrs by Sulforhodamine B assay; details: LOX IMVI; in short: as §1
[31] = tested on: Malme-3M; assay: Antitumor activity against human MALME-3M cells after 48 hrs by Sulforhodamine B assay; in short: as §1
[32] = tested on: NCI-H23; assay: Antitumor activity against human NCI-H23 cells after 48 hrs by Sulforhodamine B assay; details: NCI-H23, 48 h; in short: as §1
[33] = tested on: SK-MEL-2; assay: Antitumor activity against human SK-MEL-2 cells after 48 hrs by Sulforhodamine B assay; details: SK-MEL-2, 48 h; in short: as §1
[34] = tested on: NCI-H226; assay: Antitumor activity against human NCI-H226 cells after 48 hrs by Sulforhodamine B assay; details: NCI-H226, 48 h; in short: as §1
[35] = tested on: HL-60(TB); assay: Antitumor activity against human HL-60(TB) cells after 48 hrs by Sulforhodamine B assay; details: HL-60, 48 h; in short: as §1
[36] = tested on: MDA-MB-435; assay: Antitumor activity against human MDA-MB-435 cells after 48 hrs by Sulforhodamine B assay; details: MDA-MB-435, 48 h; in short: as §1
[37] = tested on: SK-MEL-28; assay: Antitumor activity against human SK-MEL-28 cells after 48 hrs by Sulforhodamine B assay; details: SK-MEL-28, 48 h; in short: as §1
[38] = Antitumor activity against human NCI-ADR-RES cells after 48 hrs by Sulforhodamine B assay; in short: as §1
[39] = tested on: K562; assay: Antitumor activity against human K562 cells after 48 hrs by Sulforhodamine B assay; details: K562, 48 h; in short: as §1
[40] = read-out: LC50 (the source's name)

Nc1ncnc2c1N=C(c1ccc3c(c1)OCO3)CC(c1sc(Cl)nc1Cl)N2 (stereo not drawn)
GI50 [1]: 3.43 µM
CC50 [1, 40]: 40.8 µM
GI50 [2]: 2.22 µM
CC50 [2, 40]: 33.6 µM
GI50 [3]: 6.47 µM
CC50 [3, 40]: > 100 µM
GI50 [4]: 4.66 µM
LC50 (concentration causing 50% net cell kill) [4]: > 100 µM
GI50 [5]: 3.02 µM
CC50 [5, 40]: > 100 µM
GI50 [6]: 5.32 µM
LC50 (concentration giving 50% net cell kill) [6]: 62.6 µM
GI50 [7]: 1.07 µM
CC50 [7, 40]: > 100 µM
GI50 [8]: 2.78 µM
CC50 [8, 40]: > 100 µM
GI50 [9]: 5.15 µM
CC50 [9, 40]: > 100 µM
GI50 [10]: 5.91 µM
LC50 [10]: > 100 µM
GI50 [11]: 5.36 µM
CC50 [11, 40]: > 100 µM
GI50 [12]: 2.35 µM
CC50 [12, 40]: > 100 µM
GI50 [13]: 4.83 µM
LC50 [13]: > 100 µM
GI50 [14]: 3.48 µM
CC50 [14, 40]: 45.6 µM
GI50 [15]: 3.93 µM
CC50 [15, 40]: 73.6 µM
GI50 [16]: 3.79 µM
CC50 [16, 40]: 53.9 µM
GI50 [17]: 2.01 µM
CC50 [17, 40]: 44.6 µM
GI50 [18]: 2.17 µM
LC50 [18]: 63.9 µM
GI50 [19]: 1.39 µM
LC50 (concentration killing 50% of cells) [19]: 61.4 µM
GI50 [20]: 4.25 µM
CC50 [20, 40]: 77.5 µM
GI50 [21]: 2.51 µM
CC50 [21, 40]: 55.3 µM
GI50 [22]: 8.45 µM
CC50 [22, 40]: > 100 µM
GI50 [23]: 9.84 µM
CC50 [23, 40]: 92.2 µM
GI50 [24]: 2.81 µM
CC50 [24, 40]: > 100 µM
GI50 [25]: 3.99 µM
LC50 [25]: > 100 µM
GI50 [26]: 3.42 µM
CC50 [26, 40]: 44.5 µM
GI50 [27]: 2.98 µM
CC50 [27, 40]: > 100 µM
GI50 [28]: 6.11 µM
CC50 [28, 40]: 48.8 µM
GI50 [29]: 1.65 µM
LC50 [29]: > 100 µM
GI50 [30]: 7.02 µM
CC50 [30, 40]: 75.6 µM
GI50 [31]: 14.3 µM
CC50 [31, 40]: 59.2 µM
GI50 [32]: 8.87 µM
LC50 [32]: > 100 µM
GI50 [33]: 5.19 µM
LC50 [33]: 48.6 µM
GI50 [34]: 17.7 µM
CC50 [34, 40]: > 100 µM
GI50 [35]: 36.1 µM
CC50 [35, 40]: > 100 µM
GI50 [36]: 0.35 µM
CC50 [36, 40]: 48.4 µM
GI50 [37]: 7.63 µM
LC50 [37]: 91.6 µM
GI50 [38]: 3.55 µM
CC50 [38, 40]: > 100 µM
GI50 [39]: 0.54 µM
CC50 [39, 40]: > 100 µM
